Apaf1 inhib: inhibitors of human Apaf-1 apoptosome, primary screen, biochemical, DEVD-Rh110 fluorescence, uHTS; Apoptotic protease-activating factor 1 (Homo sapiens), O14727; reconstituted apoptosome caspase-3 activity; inhibition, % at 20 µM; 0.71% of 330,000 active; AID 489030, 2010; active = inhibition of at least 40% at 20 µM;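 note: plate controls were DMSO wells for no effect and DEVD-CHO caspase inhibitor wells for full effect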
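Assay system – apoptosome proteins · Medium – Hepes buffer, pH 7.5 · Also added – cytochrome c with DEVD-Rh110 · Timing – 30 min compound preincubation, 50 min activation, room temperature · Detection – Rh110 fluorescence, excitation 480 nm, emission 540 nm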
SENP8 block-1: SENP8 protease inhibitors, primary screen, biochemical, luminescence; Sentrin-specific protease 8 (Homo sapiens), Q96LD8; purified SENP8, Z-RLRGG-aminoluciferin cleavage; inhibition, % at 10 µM; 1.2% of 330,000 active; in the data active = inhibition above about 50%
Target sequence (Q96LD8 whole entry, looked up): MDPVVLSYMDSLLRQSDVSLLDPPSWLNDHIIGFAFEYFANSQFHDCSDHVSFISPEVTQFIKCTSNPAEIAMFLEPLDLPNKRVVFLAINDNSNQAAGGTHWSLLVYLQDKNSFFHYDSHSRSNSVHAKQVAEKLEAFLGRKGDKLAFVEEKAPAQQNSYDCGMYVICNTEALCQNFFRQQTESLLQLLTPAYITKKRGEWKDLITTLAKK
UBC13 inh: UBC13 polyubiquitin chain formation inhibitors, primary screen, biochemical, TR-FRET, uHTS; 0.47% of 330,000 active; Ubiquitin-conjugating enzyme E2 N (Homo sapiens), P61088; AID 485273, 2010; inhibition, % at 20 µM; in the data active = inhibition above about 45%, passing the limit was not always enough
Target sequence (P61088 whole entry, looked up): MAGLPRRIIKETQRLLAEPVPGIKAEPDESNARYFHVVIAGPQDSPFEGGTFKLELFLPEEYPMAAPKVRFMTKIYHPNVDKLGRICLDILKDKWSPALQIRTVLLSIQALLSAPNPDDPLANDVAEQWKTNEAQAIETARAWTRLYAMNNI
SENP8 block-2: human SENP8 protease inhibitors, primary screen, biochemical, fluorescence, Nedd8 protein substrate, uHTS; Sentrin-specific protease 8 (Homo sapiens), Q96LD8; recombinant SENP8; inhibition, % at 20 µM; 0.64% of 360,000 active; in the data active = inhibition mostly above about 40%, no sharp cut-off; inactive = mostly below about 27%
SENP7 inh: SENP7 protease inhibitors, primary screen, biochemical, luminescence, uHTS. recombinant SENP7, Z-RLRGG-aminoluciferin luminescence, 40 min. inhibition, % at 5 µM. 1.5% of 330,000 active. AID 434973, 2010;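 active = inhibition above about 50% at the single test dose, limit read from the data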;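 note: plate controls were DMSO with enzyme for no effect and no enzyme buffer wells for full effect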
SENP6 block: SENP6 protease inhibitors, primary screen, biochemical, luminescence, uHTS. Sentrin-specific protease 6 (Homo sapiens), Q9GZR1. Recombinant SENP6 catalytic domain, aminoluciferin luminescence. inhibition, % at 10 µM. 1.8% of 330,000 active. AID 2599, 2010;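 active = inhibition above about 50% at the single tested dose, limit read from the data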;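 note: plate controls were DMSO wells with enzyme for no effect and DMSO wells lacking enzyme for full effect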
SENP8 conf: human SENP8 protease inhibitors, confirmation, biochemical, Nedd8 protein substrate, single concentration. inhibition, % at 25 µM. 15% of 1,400 active. purified SENP8, Nedd8-AMC/pro-Nedd8 cleavage fluorescence, 30 min. shares compounds with SENP8 block-2; in the data active = inhibition mostly above about 39%, no sharp cut-off; inactive = mostly below about 34%
* hit, by the source's call; / = not tested or not shown. This is a sample that favours compounds with a hit; in the whole collection about 3% have one here.

SMILES | Apaf1 inhib | SENP8 block-1 | UBC13 inh | SENP8 block-2 | SENP7 inh | SENP6 block | SENP8 conf
CCN(CC)c1ccc(N=Cc2ccc(N(CC)CC)cc2O)cc1 | 28 | 5 | -28 | 58* | 9 | 5 | 11
CCCN(CC(=O)Nc1ccccc1OC)C(=O)c1ccc2c(c1)NC(=O)C(C)S2 (centres undefined) | 38 | 1 | 34 | -8 | 6 | 13 | /
COc1ccc(OS(=O)(=O)c2c(C)noc2C)cc1 | -2 | -1 | 1 | 48* | 4 | -4 | 16
CCOc1cccc(CNCCO)c1OCc1ccc(Cl)cc1Cl | 13 | -4 | 15 | 14 | 2 | -19 | /
Cc1ccc(Sc2ccc(/C=N/O)cc2[N+](=O)[O-])cc1 | 12 | -13 | -5 | 42* | 4 | 7 | 17
Cc1c(C)c(C)c(C(=O)C2CCN(c3ccc([N+](=O)[O-])cn3)CC2)c(C)c1C | 5 | 6 | 1 | 44* | 0 | 5 | 16
CCc1ccc2c(c1)c1nnc(NN)nc1n2C | 16 | 6 | -13 | 64* | -6 | 13 | -4
O=C(CN1C(=O)NC2(CCCc3ccccc32)C1=O)NC1CCCCC1 (centres undefined) | 5 | -2 | -5 | 4 | 5 | -8 | /
COc1ccc(C2C(C(C)=O)=C(O)C(=O)N2C)c(OC)c1 (centres undefined) | 33 | -3 | -2 | 42* | 10 | -5 | 26
CC(C)N(Cc1cnn(C)c1)Cc1nc(Cc2ccccc2Cl)no1 | -7 | -3 | 3 | 47* | 8 | -5 | 2
Cn1cccc1CNC(=O)Nc1ccc(Cl)cc1 | 20 | -17 | -5 | 15 | 4 | -14 | /
CC(C)NC(=O)Cn1cc(C(=O)C(=O)N2CCOCC2)c2ccccc21 | -7 | 6 | 5 | 8 | -1 | -8 | /
Cn1cnnc1Sc1cc(N2CCN(S(=O)(=O)c3ccc(Cl)c(Cl)c3)CC2)ccc1[N+](=O)[O-] | 19 | -12 | -15 | 62* | -3 | -66 | 21
CCN(CC)S(=O)(=O)c1ccc2c(c1)nc(SCC(=O)NC1CC1)n2-c1ccccc1OC | 14 | 4 | 4 | 43* | 2 | -9 | 26
COc1ccccc1NS(=O)(=O)c1cccc(C(=O)N/N=C/c2c(C)nn(-c3ccccc3)c2N2CCCC2)c1 | 7 | 2 | -2 | -50 | 4 | -17 | /
CCOc1ccc(/C=C/C(=O)Nc2ccc(OC)cc2[N+](=O)[O-])cc1 | -1 | 0 | -21 | 41* | 5 | -7 | 5
COc1ccc(NC(=O)CC2SC3=NCCN3C2=O)cc1 (centres undefined) | -9 | -1 | 5 | 2 | -7 | -15 | /
FC(F)(F)c1ccccc1NC1=NCCC1 | -10 | 5 | -8 | 18 | -1 | -2 | /
Cc1c2ccccc2nc2ccccc12 | 18 | -1 | 0 | -431 | 0 | 5 | /
O=C(C=Cc1cccc(O)c1)c1ccccc1O | / | / | / | 12 | / | / | /
CC(NC(=S)NCCN1CCOCC1)C12CC3CC(CC(C3)C1)C2 (centres undefined) | 4 | 8 | -4 | 8 | 4 | 15 | /
O=C(Nc1ccc(N2CCOCC2)c(Cl)c1)c1ccccc1F | -16 | -17 | 2 | 8 | 7 | -2 | /
Cc1cccc(C)c1NC(=O)c1ccc([N+](=O)[O-])s1 | -4 | 1 | -12 | 29* | -7 | 42 | 10
Cc1ccc(-c2ccc(S(=O)(=O)Nc3cccnc3)cc2)cc1 | -16 | 5 | -6 | 15 | -5 | -9 | /
O=c1cc(-c2ccc(Cl)cc2)[nH][nH]1 | 7 | -2 | -12 | 43* | 7 | 11 | 33
CC(=O)Nc1cccc(NC(=O)CSc2nnc(NC(=O)c3ccco3)s2)c1 | -13 | -10 | 1 | -29 | -6 | -5 | /
CN(C)C=NC(=O)/C(C#N)=C/c1ccccc1 | -11 | -1 | 2 | -18 | 13 | -11 | /

Source: PubChem BioAssay (Sanford-Burnham Center for Chemical Genomics)
